From PubChem BioAssay
A selection: hits, their analogues and other compounds. The true share with any hit is near 1%.
FXIIa inh = factor XIIa (human) inhibition. purified FXIIa, Boc-QGR-AMC fluorogenic substrate, 2 h. P00748. inhibition, % at 5 µM. 0.3% of 220,000 active; in the data active means inhibition above about 40%
Target sequence (P00748 20-372 limits assumed): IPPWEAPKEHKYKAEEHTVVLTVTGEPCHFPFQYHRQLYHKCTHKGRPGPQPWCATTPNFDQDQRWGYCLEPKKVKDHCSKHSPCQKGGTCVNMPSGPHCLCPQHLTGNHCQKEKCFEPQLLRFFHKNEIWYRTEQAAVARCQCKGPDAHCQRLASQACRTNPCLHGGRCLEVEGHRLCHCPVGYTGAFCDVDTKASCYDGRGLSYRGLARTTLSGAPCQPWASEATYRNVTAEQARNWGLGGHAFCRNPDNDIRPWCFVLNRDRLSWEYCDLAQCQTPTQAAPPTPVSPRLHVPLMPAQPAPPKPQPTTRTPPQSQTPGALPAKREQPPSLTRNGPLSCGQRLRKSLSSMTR
Target sequence (P00748 373-615 limits assumed): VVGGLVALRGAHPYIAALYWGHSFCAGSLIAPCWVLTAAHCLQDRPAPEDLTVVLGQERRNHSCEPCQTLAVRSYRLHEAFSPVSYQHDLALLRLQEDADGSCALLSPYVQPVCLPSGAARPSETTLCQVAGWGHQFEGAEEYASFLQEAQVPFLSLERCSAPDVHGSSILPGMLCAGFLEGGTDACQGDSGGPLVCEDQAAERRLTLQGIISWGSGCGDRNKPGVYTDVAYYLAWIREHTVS
FXIa inh 1536 = inhibitors of human coagulation factor XIa. 0.14% of 220,000 active. P03951. AID 798. purified FXIa, Boc-Glu-Ala-Arg-AMC fluorogenic substrate. inhibition, % at 5 µM;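 active means inhibition of at least 40%; inactive means inhibition below 40%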;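 further: fluorescence of freed AMC excited at 355 nm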
Thrombin inh = blocks human thrombin protease activity; inhibition, % at 5 µM; AID 1046; P00734; alpha-thrombin, Boc-VPR-AMC fluorogenic substrate cleavage; 0.26% of 220,000 active;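 active means inhibition at or above 40%; inactive means inhibition below 40%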
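Material: human alpha-thrombin protein; Also added: Boc-VPR-AMC substrate, 15 µM final; Timing: enzyme reaction carried out at room temperature; Signal: fluorescence, ex 355 nm, em 460 nm; Measure: % inhibition of thrombin; Controls: enzyme without compound as high, wells lacking enzyme as low.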
hK5 inh = blocks human kallikrein 5 protease activity; Q9Y337; inhibition, % at 5 µM; recombinant hK5, fluorogenic AMC substrate cleavage; 0.59% of 210,000 active; AID 873;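 active means inhibition of 40% or more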
Of the large screens only hits and unclear results are named; the others gave an inactive call.

N/C(Cn1cncn1)=N\NC(=O)C(=O)Nc1cccc(C(F)(F)F)c1	none
COC(=O)c1sc(C(C)(C)C)cc1CS(=O)(=O)c1ccc(Cl)cc1	none
CC(C)c1nnc(NC(=O)c2cnccn2)s1	Thrombin inh 41
Cc1nn(-c2ccccc2)c(C)c1/C=C/C(=O)OCC(=O)N(C)C1CCS(=O)(=O)C1 (stereo not given)	none
O=C(Nc1cccnc1)c1ccc(F)cc1	none
CCOC(=O)c1cnc(COc2ccc(OC)cc2)[nH]c1=O	none
Cc1ccc(C(=O)C2=C(O)C(=O)N(c3ncccn3)C2c2ccc(F)cc2)o1 (stereo not given)	none
O=C(CNC(=S)N(Cc1ccccc1)Cc1ccccc1F)NCc1ccc(Cl)cc1	none (no result: Thrombin inh)
NC1=NC(c2cn[nH]c2-c2cccc(F)c2)n2c(nc3ccccc32)N1 (stereo not given)	none
CCCS(=O)(=O)Nc1ccc(-c2ccc3nnc(C)n3n2)cc1	none
CCOc1cc(C2NC(=O)NC(O)(C(F)(F)F)C2C(=O)c2ccc(OC)cc2)ccc1O (stereo not given)	none
Cc1c(NC(=O)c2ccccc2N)cccc1C(=O)O	none
Cc1cc(=O)oc2cc(OCC(=O)Nc3nnc(CC(C)C)s3)ccc12	none
COc1ccc2cc(Br)ccc2c1CC(=O)NC(C)(C)C	none
O=C1c2ccccc2C(=O)N1/N=C/c1ccc(Oc2ccc([N+](=O)[O-])cn2)cc1	none
CCOC(=O)c1sc(NC(=O)CSC(=S)N2CCN(C)CC2)nc1C	FXIa inh 1536 44
O=C(COc1cc(Cl)c(Cl)cc1Cl)N1CCN(c2ccccn2)CC1	Thrombin inh 54
C=CCn1c(SCC(=O)Nc2cccc(C(=O)OC)c2)nnc1C(C)NC(=O)c1cccs1 (stereo not given)	hK5 inh 50
CCOC(=O)c1sc2ccc(S(=O)(=O)N3CCOCC3)cc2c1N	hK5 inh 56
CC(=O)NC1CSCC1OC(C)=O (stereo not given)	hK5 inh 67
Cc1c(NC(=O)c2ccc(Br)o2)cccc1C(=O)O	FXIIa inh 45
CCOC(=O)/C(C)=C1\NC(C)(C)Cc2ccccc21	FXIIa inh 65
Cc1ccc(C)c(S(=O)(=O)Nc2ccc(C(=O)NCCc3ccccn3)cc2)c1	none
COc1ccc(-c2[nH]ncc2C2N=C(N)Nc3nc4ccccc4n32)cc1 (stereo not given)	FXIa inh 1536 47
C/C(=N\NS(=O)(=O)c1ccc(C)c([N+](=O)[O-])c1)c1cc2ccccc2o1	hK5 inh 107
C=CCCCCCCCC(=O)OC	none
CCOC(=O)Nc1sc(C)nc1-c1ccccc1	hK5 inh 196
CCOC(=O)CSc1snnc1-c1ccccc1	FXIIa inh 58
CCCCOC(=O)n1ccc(C(=O)Nc2ccccc2OC)n1	Thrombin inh 45
Cn1c(=O)cc(OCCCC(=O)NC2CCCC2)c2ccccc21	hK5 inh 70
CCOC(=O)CSc1ncc(-c2ccccc2)cn1	none
O=C(CCC1CCCN(C(=O)C2(c3ccccc3)CC2)C1)N1CCN(c2ccccn2)CC1 (stereo not given)	Thrombin inh 96
O=C(Nc1ccccc1-c1nnn(CC(=O)N2CCc3ccccc3C2)n1)C1CCC1	hK5 inh 56
COc1ccc(N(C(=O)c2ccco2)S(=O)(=O)c2cc(Cl)c(Cl)cc2Cl)cc1	none
CCOc1ccc(NC(=O)Nc2cc(OCC(F)(F)F)cc(OCC(F)(F)F)c2)cc1	none
COc1ccc(/C=N/NC(=O)c2ccc(N(C)S(=O)(=O)c3ccccc3)cc2)cc1OC	none
CCOc1cc(C2NC(=O)NC(O)(C(F)(F)F)C2C(=O)c2ccc(Cl)cc2)ccc1O (stereo not given)	Thrombin inh 54
Cc1cc(C)n2nc(SCC(=O)Nc3ccc(F)cc3)nc2n1	FXIIa inh 41
O=c1oc(-c2ccccc2NS(=O)(=O)c2ccc3ccccc3c2)nc2ccccc12	hK5 inh 59
Cc1ccccc1NC(=S)N(Cc1ccco1)C(C)c1ccccn1 (stereo not given)	none (no result: hK5 inh)
Cc1cc(Cl)ccc1NC(=S)NCC(C)C	none
NC(=O)c1c(NC(=O)Cn2nc(C(=O)O)c3ccccc3c2=O)sc2c1CCCC2	Thrombin inh 99
O=C(NCCN1C(=O)C2C3C=CC(C3)C2C1=O)Nc1ccccc1 (stereo not given)	FXIIa inh 107
S=C(NCCc1ccccc1)Nc1ccc(Br)cn1	FXIa inh 1536 40, hK5 inh 52
CCCc1cc(=O)[nH]c(SCC(=O)c2cc(C)n(-c3c(C)n(C)n(-c4ccccc4)c3=O)c2C)n1	none
Cc1ccccc1NC(=O)C1(NC(=O)c2cccc(N3C(=O)CSC3c3ccccc3)c2)CCCCC1 (stereo not given)	hK5 inh 80
O=C(c1ccc(N2CCCC2=O)cc1)N1CCN(c2ccccc2)CC1	none
COc1ccc(OC)c(CN2CCN(C(=O)c3cccc4ccccc34)CC2)c1	hK5 inh 44
CCNc1ccc(C(=O)OCC(=O)NC(C)c2ccccc2)cc1[N+](=O)[O-] (stereo not given)	none
CCOC(=O)c1sc2ncn(/N=C/c3ccc(O)cc3)c(=O)c2c1C	FXIa inh 1536 49
CC1Nc2nc(N(C)C)[nH]c(=O)c2NC1C (stereo not given)	none
CSCCC(NC(=O)c1cccc(C)c1)C(=O)OCC(=O)NC(=O)c1cccn1C (stereo not given)	Thrombin inh 48
CCOC(=O)c1sc2ncn(/N=C/c3cccnc3)c(=O)c2c1C	none
CCOc1ccc(NC(=O)c2ccccc2OCC(=O)c2ccccc2)cc1	none
C/C(=N\NS(=O)(=O)c1ccc(Cl)c([N+](=O)[O-])c1)c1cc2ccccc2o1	none
CC(C)(C)C1CCC(C(=O)OCC(=O)Nc2ccc3[nH]c(=O)[nH]c3c2)CC1 (stereo not given)	none
COc1ccc(N(C(=O)c2ccco2)S(=O)(=O)c2ccccc2)cc1	Thrombin inh 58
O=C(c1ccc(N2CCCC2=O)cc1)N1CCCCCC1	FXIIa inh 57
COc1ccc(OC)c(CN2CCN(C(=O)c3cccs3)CC2)c1	none
O=C(OCc1ccccc1)/C(=C/c1cccc2ccccc12)NC(=O)c1ccccc1	hK5 inh 47
Clc1ccc(Oc2ncnc3oc(-c4ccccc4)cc23)cc1	none
O=c1c2c3c(sc2n(CCN2CCCCC2)c(=O)n1Cc1ccco1)CCCCC3	hK5 inh 44
O=C(CS(=O)(=O)Cc1ccccc1)Nc1ccc(S(=O)(=O)N2CCOCC2)cc1	none
CCC(C)NC(=O)c1cnc2n(c1=O)CCS2 (stereo not given)	none
CC(=O)Nc1ccc(S(=O)(=O)Nc2nc3ccc([N+](=O)[O-])cc3s2)cc1	none
Cc1ccsc1C(=O)NNC(=O)C1CC=CCC1C(=O)O (stereo not given)	hK5 inh 55
COc1ccc(Oc2ccccc2/C=N/O)cc1	hK5 inh 117
Cc1ccccc1Oc1ncnc2oc(-c3ccccc3)cc12	hK5 inh 59
COc1cc(OC)cc(C(=O)N2CCN(Cc3ccccc3C(F)(F)F)CC2)c1	FXIIa inh 40
